Experimental data pooled from the literature.
Compare with care: the assays were run in different laboratories.
Target: Calcium/calmodulin-dependent protein kinase type 1B (PNCK, Homo sapiens, UniProt Q6P2M8)

| Compound | assay | conditions | measurement | result |
| --- | --- | --- | --- | --- |
| Cc1ccc(C(=O)Nc2ccc(CN3CCN(C)CC3)c(C(F)(F)F)c2)cc1C#Cc1cnc2cccnn12 | cell-free assay | 23.5 nM | remaining signal | 89% |
| COc1cc(Cl)c(C(=O)N[C@@H](CN[C@H]2CC[C@@H](N)CC2)Cc2ccc(C#N)cc2)cc1-c1ccc(CN[C@H](C)c2ccc(C)cc2)o1 | enzyme activity, inhibitor | 1 µM | remaining activity | 98% |
| CCc1ccccc1C(=O)Nc1n[nH]c2c(C)c(F)c(C3C(C#N)=C(C)N(C)C(C)=C3C#N)cc12 | cell-free assay, competition with immobilised ligand | 1 µM | remaining binding | 100% |
| Nc1ncnc2occ(-c3ccc(NC(=O)Nc4cc(C(F)(F)F)ccc4F)cc3)c12 | cell-free assay | 20 µM | remaining signal | 0.5% |
| CN(CCCC(F)(F)F)c1nccc(-c2cnn3ncccc23)n1 | binding | 1 µM | remaining binding | 100% |
| CC(C)(O)[C@H]1CC[C@H](Nc2ccc3ncc(-c4cccc(C(F)(F)F)c4)n3n2)CC1 | enzyme activity, inhibitor | 1 µM | remaining activity | 100% |
| O=C(Nc1cnn(-c2csc(C(=O)NC3COC3)c2)c1)Nc1ccccc1Cl | enzyme activity, inhibitor | 5 µM | remaining activity | 92.1% |
| CN([C@@H]1CCc2c(CC(=O)O)c3ccccc3n2C1)S(=O)(=O)c1ccc(F)cc1 | cell-free assay, competition with immobilised ligand | 1 µM | remaining binding | 87% |
| CN1CC(Oc2cnc(C#N)cc2-c2ccn3nc(NC(=O)C4CC4)cc3c2)C1 | enzyme activity, inhibitor | 1 µM | inhibition | -21% |
| Cc1sc(C(=O)NC2COC2)cc1-n1cc(NC(=O)Nc2c(F)cccc2Cl)cn1 | enzyme activity, inhibitor | 10 µM | remaining activity | 74.1% |
| N#CCCc1ccc2c(c1)-c1[nH]c3ccc([N+](=O)[O-])cc3c1CC(=O)N2 | cell-free assay | 0.5 µM | remaining signal | 107% |
